ChEMBL document CHEMBL4732140, “Single-step fluorescent probes to detect decrotonylation activity of HDACs through intramolecular reactions” (Eur J Med Chem, 2021)
Calls of active or inactive are those of the source. The rule behind the calls is not given here.

What was measured:
[1] = molecular target: NAD-dependent protein deacylase sirtuin-6 (Homo sapiens) (UniProt Q8N6T7); test: Substrate activity at recombinant human SIRT6 assessed as decrotonylation by measuring increase in fluorescence intensity at 10 uM in presence of NAD+ by fluorescence photometric method
NAD-dependent protein deacylase sirtuin-6 (Homo sapiens), sequence (Q8N6T7 whole entry): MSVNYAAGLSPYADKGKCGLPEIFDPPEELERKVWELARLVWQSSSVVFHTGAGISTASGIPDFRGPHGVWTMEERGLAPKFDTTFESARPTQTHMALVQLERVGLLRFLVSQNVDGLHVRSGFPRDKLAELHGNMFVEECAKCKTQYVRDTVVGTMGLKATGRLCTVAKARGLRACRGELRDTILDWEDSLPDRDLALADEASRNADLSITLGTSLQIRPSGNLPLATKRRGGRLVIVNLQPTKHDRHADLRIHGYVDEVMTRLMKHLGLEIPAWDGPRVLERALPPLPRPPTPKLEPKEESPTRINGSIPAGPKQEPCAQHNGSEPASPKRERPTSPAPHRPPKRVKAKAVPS
Procedure, shortened: (§1)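 Recombinantly expressed, purified sirtuin (40 ng/μl) incubated with probe (10 μM, from 5 mM DMSO stock) and NAD+ at 37 °C in 20 mM HEPES pH 8.0 with 1 mM MgCl2, 2.7 mM KCl, 150 mM NaCl. Fluorescence read with excitation 480 nm, emission 545 nm.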

[2] = molecular target: T1, NAD-dependent protein deacetylase sirtuin-3, mitochondrial (Homo sapiens) (UniProt Q9NTG7); test: Substrate activity at recombinant human SIRT3 assessed as decrotonylation by measuring increase in fluorescence intensity at 10 uM in presence of NAD+ by fluorescence photometric method; procedure, shortened: as §1
T1 sequence (whole entry): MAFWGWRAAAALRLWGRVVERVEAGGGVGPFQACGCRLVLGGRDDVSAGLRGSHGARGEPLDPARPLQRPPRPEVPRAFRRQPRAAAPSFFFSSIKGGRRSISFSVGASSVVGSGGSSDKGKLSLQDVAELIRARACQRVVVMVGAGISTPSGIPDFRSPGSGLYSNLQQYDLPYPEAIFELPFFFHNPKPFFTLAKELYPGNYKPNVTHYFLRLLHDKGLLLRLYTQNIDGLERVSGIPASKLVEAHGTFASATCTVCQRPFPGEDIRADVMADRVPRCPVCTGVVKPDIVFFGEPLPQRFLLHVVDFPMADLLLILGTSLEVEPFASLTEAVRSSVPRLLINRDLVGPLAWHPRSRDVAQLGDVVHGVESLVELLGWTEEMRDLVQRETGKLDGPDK

[3] = molecular target: T2, NAD-dependent protein deacetylase sirtuin-1 (Homo sapiens) (UniProt Q96EB6); test: Substrate activity at recombinant human SIRT1 assessed as decrotonylation by measuring increase in fluorescence intensity at 10 uM in presence of NAD+ by fluorescence photometric method; procedure, shortened: as §1
T2 sequence (whole entry): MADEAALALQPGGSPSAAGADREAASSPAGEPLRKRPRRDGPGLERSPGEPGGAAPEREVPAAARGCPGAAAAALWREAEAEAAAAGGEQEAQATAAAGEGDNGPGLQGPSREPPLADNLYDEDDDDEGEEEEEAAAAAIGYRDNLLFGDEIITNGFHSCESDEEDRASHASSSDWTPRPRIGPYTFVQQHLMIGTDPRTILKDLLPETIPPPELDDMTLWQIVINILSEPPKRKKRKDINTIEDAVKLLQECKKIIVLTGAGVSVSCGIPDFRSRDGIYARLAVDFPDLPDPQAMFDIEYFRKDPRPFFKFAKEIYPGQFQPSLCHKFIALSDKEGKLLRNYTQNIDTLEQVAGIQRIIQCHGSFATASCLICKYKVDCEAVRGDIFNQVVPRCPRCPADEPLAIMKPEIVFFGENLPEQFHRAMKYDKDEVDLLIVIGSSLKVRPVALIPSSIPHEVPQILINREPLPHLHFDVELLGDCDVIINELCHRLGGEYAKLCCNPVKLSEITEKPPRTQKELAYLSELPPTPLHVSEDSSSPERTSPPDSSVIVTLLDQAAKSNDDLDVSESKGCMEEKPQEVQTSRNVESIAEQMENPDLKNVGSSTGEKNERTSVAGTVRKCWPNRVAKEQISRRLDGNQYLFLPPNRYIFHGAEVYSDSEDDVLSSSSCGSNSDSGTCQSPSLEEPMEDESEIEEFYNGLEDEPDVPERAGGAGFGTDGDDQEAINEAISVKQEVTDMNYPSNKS

[4] = molecular target: NAD-dependent protein deacylase sirtuin-5, mitochondrial (Homo sapiens) (UniProt Q9NXA8); test: Substrate activity at recombinant human SIRT5 assessed as decrotonylation by measuring increase in fluorescence intensity at 10 uM in presence of NAD+ by fluorescence photometric method; procedure, shortened: as §1
NAD-dependent protein deacylase sirtuin-5, mitochondrial (Homo sapiens), sequence (Q9NXA8 37-310 limits assumed): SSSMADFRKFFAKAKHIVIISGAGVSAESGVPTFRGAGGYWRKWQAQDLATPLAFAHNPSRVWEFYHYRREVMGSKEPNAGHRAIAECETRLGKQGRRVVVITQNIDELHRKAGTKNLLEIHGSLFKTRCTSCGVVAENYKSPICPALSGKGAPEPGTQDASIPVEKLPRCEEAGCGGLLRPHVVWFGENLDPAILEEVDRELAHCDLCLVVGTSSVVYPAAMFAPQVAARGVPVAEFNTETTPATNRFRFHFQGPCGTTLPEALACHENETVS

[5] = Binding affinity to lysine at 10 uM by fluorescence photometric method
Procedure, shortened: (§2)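 Interferent test: probe at 10 μM treated with each species (amino acids, butylamine) at 100 μM, no enzyme; fluorescence spectra of the reaction mixtures recorded (excitation 480 nm).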

[6] = molecular target: T3, NAD-dependent protein deacetylase sirtuin-2 (Homo sapiens) (UniProt Q8IXJ6); test: Substrate activity at recombinant human SIRT2 assessed as decrotonylation by measuring absorption peak for formation of N-NBD at 10 uM measured after 3 hrs in presence of NAD+ by UV-VS absorption spectra analysis
T3 sequence (whole entry): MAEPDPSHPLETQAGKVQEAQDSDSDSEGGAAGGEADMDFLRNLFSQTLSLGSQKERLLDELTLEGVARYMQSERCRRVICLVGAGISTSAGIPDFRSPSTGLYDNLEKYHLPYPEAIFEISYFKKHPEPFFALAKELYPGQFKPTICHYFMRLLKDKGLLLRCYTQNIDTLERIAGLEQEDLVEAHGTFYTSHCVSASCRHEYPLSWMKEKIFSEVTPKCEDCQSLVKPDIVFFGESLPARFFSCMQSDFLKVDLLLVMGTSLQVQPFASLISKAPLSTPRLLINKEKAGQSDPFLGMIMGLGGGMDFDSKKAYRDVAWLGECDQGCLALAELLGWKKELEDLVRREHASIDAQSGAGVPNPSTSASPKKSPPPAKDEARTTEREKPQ
Procedure, shortened: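 Probe (10 μM, from 5 mM DMSO stock) reacted with recombinant purified Sirt2 (40 ng/μl) and 200 μM NAD+ in 20 mM HEPES pH 8.0 (1 mM MgCl2, 2.7 mM KCl, 150 mM NaCl) at 37 °C for 3 h. Absorbance spectra collected from 300 to 550 nm before and after the reaction.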

[7] = molecular target: T3, NAD-dependent protein deacetylase sirtuin-2 (Homo sapiens); test: Substrate activity at recombinant human SIRT2 assessed as decrotonylation by measuring increase in fluorescence intensity at 10 uM measured after 3 hrs in presence of NAD+ by fluorescence photometric method relative to control
Procedure, shortened: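 Probe (10 μM) incubated 3 h at 37 °C with recombinant Sirt2 (40 ng/μl) and 200 μM NAD+ in 20 mM HEPES pH 8.0 with salts. Emission scanned 510–600 nm (excitation 480 nm, slit 5 nm). Signal compared with controls lacking enzyme and/or NAD+, and with probe alone; fold increase derived.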

[8] = Binding affinity to histidine at 10 uM by fluorescence photometric method; procedure, shortened: as §2
[9] = Binding affinity to cysteine at 10 uM by fluorescence photometric method; procedure, shortened: as §2
[10] = molecular target: T3, NAD-dependent protein deacetylase sirtuin-2 (Homo sapiens); test: Substrate activity at recombinant human SIRT2 assessed as decrotonylation by measuring increase in fluorescence intensity at 10 uM in presence of NAD+ by fluorescence photometric method; conditions: time hrs <=3, TDE = time-dependent effect; procedure, shortened: as §1

Row | Activity [1] | Activity [2] | Activity [3] | Activity [4] | Activity [5] | Activity [6] [nm] | fold change (FC) [7] | Activity [8] | Activity [9] | Activity [10] | Structure (SMILES)
1 | inactive | inactive | Active | inactive | – | – | – | – | – | – | C/C=C/C(=O)NCCCC[C@H](NC(=O)CNC(=O)[C@H](CC(C)C)NC(C)=O)C(=O)NCCOCCOc1ccc([N+](=O)[O-])c2nonc12
2 | inactive | inactive | Active | inactive | inactive | 480 | 5 | inactive | inactive | Tde | C/C=C/C(=O)NCCCC[C@H](NC(=O)OC(C)(C)C)C(=O)NCCOCCOc1ccc([N+](=O)[O-])c2nonc12
